Data as given in ChEMBL document CHEMBL1139507, “Application of phosphoramidate pronucleotide technology to abacavir leads to a significant enhancement of antiviral potency” (J Med Chem, 2005).
pEC50: −log10 of the molar value. Values joined by “and” are separate entries in the source; they are usually repeats but may differ in a detail not shown here. Equal entries are not always repeated.

Experiments:
[1] = tested on: Human immunodeficiency virus 2; experiment: Effective concentration against human immunodeficiency virus type 2 in MT-4 cells; type: functional, organism-based; details: Human immunodeficiency virus 2, MT4
HepG2 [2] = experiment: Cytostatic concentration required to inhibit Hep G2 cell proliferation; type: functional; details: Homo sapiens
CCRF-CEM = experiment: Cytostatic concentration required to inhibit CEM cell proliferation; type: functional; details: Homo sapiens
MT4 = experiment: Cytostatic concentration required to inhibit MT-4 cell proliferation; type: functional, Homo sapiens
[3] = tested on: Human immunodeficiency virus 2; experiment: Effective concentration against human immunodeficiency virus type 2 in CEM cells; type: functional, organism-based; details: Human immunodeficiency virus 2, CCRF-CEM
How it was run: (§1)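 HIV-1- and HIV-2-induced cytopathicity in CEM cell cultures, scored at day 4 by microscopic examination of virus-induced giant cell formation; EC50 = concentration inhibiting cytopathicity by 50%.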

[4] = tested on: Human immunodeficiency virus 1; experiment: Effective concentration against human immunodeficiency virus type 1 in CEM cells; type: functional, organism-based; details: Human immunodeficiency virus 1, CCRF-CEM; how it was run: as §1
[5] = tested on: Human immunodeficiency virus 1; experiment: Effective concentration against human immunodeficiency virus type 1 in MT-4 cells; type: functional, organism-based, MT4
HepG2 [6] = experiment: Cytostatic concentration required to inhibit Hep G2.2.15 cell proliferation; type: functional, Homo sapiens
How it was run: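 Growth inhibition of HepG2 2.2.15 human hepatoma cells (constitutively HBV-producing) measured; CC50 = 50% cytostatic concentration.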

Hepatitis B virus [7] = experiment: Effective concentration againstHBV in Hep G2.2.15 cells; type: functional, organism-based, HepG2 2.2.15
How it was run: (§2)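 Anti-HBV activity assayed in HepG2 2.2.15 human hepatoma cells, which constitutively produce HBV; EC50 = 50% effective concentration.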

Hepatitis B virus [8] = experiment: Effective concentration against HBV in Hep G2.2.15 cells; type: functional, organism-based, HepG2 2.2.15; how it was run: as §2
[9] = Hepatitis B virus, HepG2 2.2.15
[10] = Human immunodeficiency virus 1, MT4

| SMILES | pEC50 [1] | CC50 (HepG2 [2]) | CC50 (CCRF-CEM) | CC50 (MT4) | pEC50 [3] | pEC50 [4] | pEC50 ([5]; mt4) | CC50 (HepG2 [6]) | pEC50 (Hepatitis B virus [7]; [9]) | pEC50 (Hepatitis B virus [8]; hepg2 2.2.15) | pEC50 (Hepatitis B virus [8]; [9]) | pEC50 (Hepatitis B virus [7]; hepg2 2.2.15) | CC50 (MT4; Homo sapiens, MT4) | pEC50 [5, 10] |
| --- | --- | --- | --- | --- | --- | --- | --- | --- | --- | --- | --- | --- | --- | --- |
| COC(=O)[C@@H](C)NP(=O)(OC[C@@H]1C=C[C@H](n2cnc3c(NC4CC4)nc(N)nc32)C1)Oc1ccccc1 (stereo in doubt; 3a,b) | 6.59 | 17000 nM | 13000 nM | 4300 nM and 4600 nM | 7.30 | 7.30 | 6.70 and 7.43 | 17000 nM | 6.26 | 6.26 | – | – | – | – |
| CCOC(=O)[C@@H](C)NP(=O)(OC[C@@H]1C=C[C@H](n2cnc3c(NC4CC4)nc(N)nc32)C1)Oc1ccccc1 (stereo in doubt; 6) | 6.68 | 18000 nM | 12000 nM | 8600 nM | 7.21 | 7.15 | 6.70 | – | – | – | 6.46 | – | – | – |
| COC(=O)[C@@H](C)NP(=O)(OC[C@@H]1C=C[C@H](n2cnc3c(NC4CC4)nc(N)nc32)C1)Oc1ccccc1 (stereo in doubt; 3a) | – | – | – | 1000 nM | – | – | 7.57 | 10000 nM | – | – | – | 6.40 | – | – |
| COC(=O)[C@@H](C)NP(=O)(OC[C@@H]1C=C[C@H](n2cnc3c(NC4CC4)nc(N)nc32)C1)Oc1ccccc1 (stereo in doubt; 3b) | – | – | – | 4000 nM | – | – | 6.96 | 35000 nM | – | 5.82 | – | – | – | – |
| COC(=O)[C@H](C)NP(=O)(OC[C@@H]1C=C[C@H](n2cnc3c(NC4CC4)nc(N)nc32)C1)Oc1ccccc1 (some centres not stated) | 5.39 | 52000 nM | 46000 nM | – | 5.35 | 5.85 | – | – | – | – | 5.89 | – | 4500 nM | 5.47 |
| CCOC(=O)[C@@H](C)NP(=O)(OC[C@@H]1C=C[C@H](n2cnc3c(NC4CC4)nc(N)nc32)C1)Oc1ccccc1 (stereo in doubt; 6a,b) | – | – | – | 4600 nM | – | – | 7.81 | 18000 nM | – | – | – | – | – | – |
| CCOC(=O)[C@@H](C)NP(=O)(OC[C@@H]1C=C[C@H](n2cnc3c(NC4CC4)nc(N)nc32)C1)Oc1ccccc1 (stereo in doubt; 6a) | – | – | – | 950 nM | – | – | 7.81 | 7500 nM | – | 6.70 | – | – | – | – |
| CCOC(=O)[C@@H](C)NP(=O)(OC[C@@H]1C=C[C@H](n2cnc3c(NC4CC4)nc(N)nc32)C1)Oc1ccccc1 (stereo in doubt; 6b) | – | – | – | 5000 nM | – | – | 6.85 | 35000 nM | – | 6.57 | – | – | – | – |
| COC(=O)CNP(=O)(OC[C@@H]1C=C[C@H](n2cnc3c(NC4CC4)nc(N)nc32)C1)Oc1ccccc1 (some centres not stated) | 5.27 | 58000 nM | > 56000 nM | – | 5.70 | 5.74 | – | – | – | – | 6.00 | – | 8500 nM | 5.14 |
| CC(C)OC(=O)[C@@H](C)NP(=O)(OC[C@@H]1C=C[C@H](n2cnc3c(NC4CC4)nc(N)nc32)C1)Oc1ccccc1 (some centres not stated) | 6.59 | 17000 nM | 13000 nM | – | 7.30 | 7.30 | – | – | – | – | 6.26 | – | 4600 nM | 6.70 |
| C[C@@H](NP(=O)(OC[C@@H]1C=C[C@H](n2cnc3c(NC4CC4)nc(N)nc32)C1)Oc1ccccc1)C(=O)OC(C)(C)C (some centres not stated) | 5.47 | 11000 nM | 8600 nM | – | 5.22 | 5.43 | – | – | – | – | 5.30 | – | 2100 nM | 5.18 |
| COC(=O)C(C)(C)NP(=O)(OC[C@@H]1C=C[C@H](n2cnc3c(NC4CC4)nc(N)nc32)C1)Oc1ccccc1 (some centres not stated) | 6.96 | 5500 nM | > 130000 nM | – | 7.19 | 7.17 | – | – | – | – | 7.72 | – | 8100 nM | 6.85 |
